UHRF1 MBD2 ctr: human UHRF1 methylated DNA binding inhibitors | 370,000 tested, 0.75% active | Q96T88 | inhibition, % at 4.4 µM | UHRF1 binding to methylated oligo, TR-FRET; in the data active = inhibition above about 21%;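 note: UHRF1 SRA domain binding a hemimethylated CpG hairpin DNA probe; 0% = median of test compound wells and 100% = reference inhibitor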
LEDGF integ inh: blocks HIV-1 LEDGF/p75-dependent DNA integration. TR-FRET IN-LEDGF/p75 DNA integration, Eu/Cy5. inhibition, % at 3.7 µM. 370,000 tested, 0.64% active. AID 743269;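 active = inhibition above the screen-wide mean plus 3 SD, cut at about 13% in these data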;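 note: signal is the Cy5 over europium emission ratio at 671 and 618 nm; 0% = plate median of compound wells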
PRMT1 FP inh: inhibitors of human PRMT1. 370,000 tested, 1.3% active. Q99873. recombinant PRMT1, activity-based probe fluorescence polarization. inhibition, % at 2.79 µM;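 active = inhibition above about 21% made by adding two undisclosed values, limit read from the data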
ABHD5-PLIN5 inh: blocks binding of human ABHD5 to perilipin-5; Q00G26+Q8WTS1; Split G. princeps luciferase complementation, luminescence, 4 h; inhibition, % at 4 µM; 360,000 tested, 0.78% active; AID 602281;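 active = inhibition above the mean inhibition across every tested compound plus 3 SD, cut at about 22% in these data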;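 note: 0% = DMSO only wells and the 100% control is not disclosed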
MBD2 DNA inh: blocks human MBD2 binding to methylated DNA; Q9UBB5; TR-FRET, MBD2 binding to methylated oligonucleotide; inhibition, % at 4.4 µM; 370,000 tested, 0.31% active; in the data active = inhibition above about 13%
Target sequence (Q9UBB5 whole entry, looked up): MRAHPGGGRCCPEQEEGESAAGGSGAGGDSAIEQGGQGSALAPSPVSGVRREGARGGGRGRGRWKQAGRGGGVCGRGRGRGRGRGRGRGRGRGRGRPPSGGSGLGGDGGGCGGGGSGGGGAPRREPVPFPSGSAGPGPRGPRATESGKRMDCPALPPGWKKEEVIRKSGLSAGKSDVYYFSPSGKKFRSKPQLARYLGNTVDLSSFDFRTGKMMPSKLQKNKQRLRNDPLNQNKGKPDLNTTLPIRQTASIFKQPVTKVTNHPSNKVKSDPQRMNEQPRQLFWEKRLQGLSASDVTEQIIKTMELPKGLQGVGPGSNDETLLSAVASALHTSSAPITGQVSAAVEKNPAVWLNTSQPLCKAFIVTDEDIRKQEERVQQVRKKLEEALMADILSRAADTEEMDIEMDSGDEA
RBBP9 inh: human RBBP9 hydrolase inhibition; O75884; recombinant RBBP9, FP-Rh probe fluorescence polarization; inhibition, % at 7.94 µM; 220,000 tested, 0.2% active;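 active = inhibition above the campaign mean of all tested compounds plus 3 SD, cut at about 14% in these data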;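 note: plate controls were DMSO wells with RBBP9 for no effect and wells lacking RBBP9 protein for full effect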
Target sequence (O75884 whole entry, looked up): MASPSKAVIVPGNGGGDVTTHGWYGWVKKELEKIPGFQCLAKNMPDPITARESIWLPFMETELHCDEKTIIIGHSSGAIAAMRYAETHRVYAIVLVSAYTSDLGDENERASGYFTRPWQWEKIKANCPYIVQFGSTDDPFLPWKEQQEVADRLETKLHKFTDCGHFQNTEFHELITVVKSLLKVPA
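System: RBBP9 protein | Quantity: 2.5 µM RBBP9 dispensing solution, before mixing | Reagent: FP-Rh probe, 375 nM dispensing solution | Timing: Enzyme-compound preincubation 30 min, then probe labeling 45 min, 25 °C | Measured by: Fluorescence polarization | Read-out: % inhibition | Replication: One well per compound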
* = called active by the depositor. This is a sample that favours compounds with a hit; in the whole collection about 3.1% have one here.

Results for O=[N+]([O-])c1nccn1CC(O)CN1CC1 (centres undefined) ?
UHRF1 MBD2 ctr: 2; LEDGF integ inh: -3; PRMT1 FP inh: 2; ABHD5-PLIN5 inh: 17; MBD2 DNA inh: 0

What do the screens show for `C[N+]1=C(N)NC2=C3CCCCC3ONC2C1` (centres undefined)?
UHRF1 MBD2 ctr: 2; LEDGF integ inh: 7; PRMT1 FP inh: 3; MBD2 DNA inh: 6

How did CN(C(=O)Oc1ccc(Cl)c2cccnc12)c1ccccc1 do in these assays?
UHRF1 MBD2 ctr: 21*; LEDGF integ inh: 2; PRMT1 FP inh: -2; ABHD5-PLIN5 inh: 1; MBD2 DNA inh: 7; RBBP9 inh: 5

What do the screens show for `CC(C)C[C@H]1C(=O)N2CCC[C@H]2[C@]2(O)O[C@](NC(=O)[C@@H]3C=C4c5cccc6[nH]cc(c56)C[C@H]4N(C)C3)(C(C)C)C(=O)N12`?
ABHD5-PLIN5 inh: 6

How did CCOC(=O)[C@]12Cc3ccccc3[C@H]1N(C(C)C)C(=O)c1ccccc12 do in these assays?
UHRF1 MBD2 ctr: 4; LEDGF integ inh: 6; PRMT1 FP inh: -3; ABHD5-PLIN5 inh: 5; MBD2 DNA inh: 1

What do the screens show for `COC(=O)CC1(CC(=O)OC)C(=O)NC(=O)NC1=O`?
UHRF1 MBD2 ctr: 0; LEDGF integ inh: -1; PRMT1 FP inh: 2; ABHD5-PLIN5 inh: 1; MBD2 DNA inh: 0; RBBP9 inh: -2

Results for CN1C(=O)C(c2ccc([N+](=O)[O-])cc2[N+](=O)[O-])C(=O)N(C)C1=O ?
UHRF1 MBD2 ctr: 21*; LEDGF integ inh: -2; PRMT1 FP inh: 3; ABHD5-PLIN5 inh: -2; MBD2 DNA inh: -1

What do the screens show for `Cc1ccc(-n2c(C)cc(/C=C3/C(=O)NC(=O)N(Cc4ccco4)C3=O)c2C)cc1`?
UHRF1 MBD2 ctr: 10; LEDGF integ inh: 28*; PRMT1 FP inh: 17; ABHD5-PLIN5 inh: 3; MBD2 DNA inh: 3; RBBP9 inh: -10

What do the screens show for `CNc1ccc2oc(C[C@H]3O[C@@]4(CC[C@H]3C)O[C@H]([C@H](C)C(=O)c3ccc[nH]3)[C@H](C)C[C@H]4C)nc2c1C(=O)O`?
UHRF1 MBD2 ctr: -5; LEDGF integ inh: 11; PRMT1 FP inh: 26*; ABHD5-PLIN5 inh: -23; MBD2 DNA inh: -4

How did C=C1C(=O)O[C@H]2C[C@@H](C)[C@@H]3C=CC(=O)[C@@]3(C)C[C@H]12 do in these assays?
UHRF1 MBD2 ctr: -2; LEDGF integ inh: -1; PRMT1 FP inh: 1; MBD2 DNA inh: 0

Results for Oc1ccc(CC2CC3CCN2CC3)cc1O (centres undefined) ?
UHRF1 MBD2 ctr: 3; LEDGF integ inh: -7; PRMT1 FP inh: -1; ABHD5-PLIN5 inh: -2; MBD2 DNA inh: 0; RBBP9 inh: -4

Results for CCn1c(O)c(C=Nc2cc(Cl)ccc2Cl)c(=O)n(CC)c1=O ?
UHRF1 MBD2 ctr: -2; LEDGF integ inh: 0; PRMT1 FP inh: 22*; ABHD5-PLIN5 inh: 13; MBD2 DNA inh: 3; RBBP9 inh: -12

How did O=C1NC(=S)N(C2CC2)C(=O)/C1=C/c1ccc2c(c1)CCN2CCCCl do in these assays?
UHRF1 MBD2 ctr: 2; LEDGF integ inh: 8; PRMT1 FP inh: 35*; ABHD5-PLIN5 inh: -11; MBD2 DNA inh: 1; RBBP9 inh: -5

How did COc1ccc(/C=C2\C(=O)NC(=S)N(C)C2=O)cc1C do in these assays?
UHRF1 MBD2 ctr: 15; LEDGF integ inh: -6; PRMT1 FP inh: 45*; ABHD5-PLIN5 inh: -15; MBD2 DNA inh: 6; RBBP9 inh: -5

Results for COc1cccc(NC2=NCCS2)c1 ?
UHRF1 MBD2 ctr: 2; LEDGF integ inh: -2; PRMT1 FP inh: 4; MBD2 DNA inh: 1

Results for CCN(CCO)c1ccc(N=Cc2c(O)n(C)c(=S)[nH]c2=O)cc1 ?
UHRF1 MBD2 ctr: -1; LEDGF integ inh: 9; PRMT1 FP inh: 21*; ABHD5-PLIN5 inh: -3; MBD2 DNA inh: -2; RBBP9 inh: 7

How did COC1C(O)C(C)OC(OC2CCC3(C)C(CCC4C3C(O)CC3(C)C(C5=CC(=O)OC5)CCC43O)C2)C1O (centres undefined) do in these assays?
UHRF1 MBD2 ctr: 5; LEDGF integ inh: -2; PRMT1 FP inh: -1; ABHD5-PLIN5 inh: 22*; MBD2 DNA inh: -2

Results for Cc1ccccc1C(=O)N1Cc2ccccc2-n2nncc2C1 ?
UHRF1 MBD2 ctr: -2; LEDGF integ inh: 1; PRMT1 FP inh: -4; ABHD5-PLIN5 inh: 0; MBD2 DNA inh: -7

What do the screens show for `COc1cc(/C=C2\C[C@H]3[C@@H]4CC=C5C[C@@H](N6CCCC6)CC[C@]5(C)[C@H]4CC[C@]3(C)[C@H]2O)cc(OC)c1OC`?
UHRF1 MBD2 ctr: -4; LEDGF integ inh: -2; PRMT1 FP inh: -2; ABHD5-PLIN5 inh: -3; MBD2 DNA inh: -1

What do the screens show for `CCOC(=O)c1cc2ccccc2n1C1CCN(Cc2ccccc2)CC1`?
UHRF1 MBD2 ctr: -2; LEDGF integ inh: 6; PRMT1 FP inh: -6; ABHD5-PLIN5 inh: -3; MBD2 DNA inh: 4

How did CCN(C(=O)COC(=O)c1cn(C)c2ccccc12)c1ccc(F)cc1 do in these assays?
UHRF1 MBD2 ctr: 22*; LEDGF integ inh: 7; PRMT1 FP inh: -1; ABHD5-PLIN5 inh: -3; MBD2 DNA inh: 6

Results for COc1ccc(Cl)cc1N=Cc1c(O)n(C)c(=O)n(C)c1=O ?
UHRF1 MBD2 ctr: 1; LEDGF integ inh: -6; PRMT1 FP inh: -1; ABHD5-PLIN5 inh: -3; MBD2 DNA inh: 1

What do the screens show for `CC1=C(C(=O)O)N2C(=O)[C@@H](NC(=O)CCCC(=O)O)[C@H]2SC1`?
UHRF1 MBD2 ctr: -3; LEDGF integ inh: -3; PRMT1 FP inh: 23*; ABHD5-PLIN5 inh: -8; MBD2 DNA inh: -1; RBBP9 inh: 10

Results for Cc1ccc(S(=O)(=O)c2nc(-c3ccccc3Cl)oc2N(C)C2CCN(C)CC2)cc1 ?
UHRF1 MBD2 ctr: 3; LEDGF integ inh: -1; PRMT1 FP inh: 1; ABHD5-PLIN5 inh: 7; MBD2 DNA inh: -1

How did Cc1cc(/C=C2\C(=O)NC(=O)N(Cc3ccccc3Cl)C2=O)c(C)n1-c1ccc(C(=O)O)cc1 do in these assays?
UHRF1 MBD2 ctr: 22*; LEDGF integ inh: 10; PRMT1 FP inh: 12; ABHD5-PLIN5 inh: -11; MBD2 DNA inh: 10; RBBP9 inh: -1

How did Cc1cc(/C=C2/C(=O)NC(=O)N(c3ccccc3)C2=O)c(C)n1-c1ccc(F)cc1 do in these assays?
UHRF1 MBD2 ctr: -3; LEDGF integ inh: 1; PRMT1 FP inh: 5; ABHD5-PLIN5 inh: 6; MBD2 DNA inh: 0; RBBP9 inh: -6

Results for C=C1C(=O)O[C@@H]2C[C@@H](C)[C@@H]3C4OC4C(=O)[C@@]3(C)[C@@H](O)[C@H]12 (some centres undefined) ?
UHRF1 MBD2 ctr: 0; LEDGF integ inh: 2; PRMT1 FP inh: 2; ABHD5-PLIN5 inh: 48*; MBD2 DNA inh: 7

Screening results (PubChem BioAssay)
